Screens: PubChem BioAssay, several laboratories
An excerpt weighted towards active compounds, which were near 27% of everything screened.
CYP2C9 inh – blockers of cytochrome P450 2C9 activity – biochemical, luminescence, ADME assay, primary screen; P11712; CYP2C9 Supersomes, luciferin-H conversion; inhibition, % at 5 µM; 96,000 compounds, 20% hits;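 active = blocking of liver enzyme CYP2C9 beyond about 50% at 5 µM, limit read from the data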
Cav3 T inh – Cav3.2 calcium influx blockers – cell-based, Fluo-4 calcium fluorescence, FDSS, MLSMR library, primary screen; Voltage-dependent T-type calcium channel subunit alpha-1H (Homo sapiens), O95180; B-score at 10 µM; 100,000 compounds, 4% hits; Cav3.2-expressing cells; active compounds read low; AID 449739, 2010;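 active = single-dose well whose peak fluorescence ratio is a statistical outlier from its plate by either plate-standardised score or position-corrected B-score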
CYP2C9 act – human CYP2C9 activators, primary screen, biochemical, luminescence. Cytochrome P450 2C9 (Homo sapiens), P11712. recombinant CYP2C9, luciferin-H conversion; active compounds read high; factor 1 = untreated enzyme, 0 = blocked. activation factor at 5 µM. 96,000 compounds, 1.4% hits. AID 1024, 2008;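 active = activation factor of 2 or more for CYP2C9 at a 5 µM dose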
Rev-RRE block – HIV-1 Rev-RRE binding inhibitors, primary screen, biochemical, FRET, protein-RNA interaction; P05866; Rev peptide-RRE RNA binding; inhibition, % at 8 µM; 97,000 compounds, 0.79% hits;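 active = inhibition above the screen-wide mean plus 3 SD, cut at about 35% in these data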
Target sequence (P05866 whole entry, looked up): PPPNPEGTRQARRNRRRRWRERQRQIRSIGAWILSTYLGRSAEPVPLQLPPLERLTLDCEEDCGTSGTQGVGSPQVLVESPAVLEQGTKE
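Material: labelled RRE RNA duplex and labelled Rev peptide / Buffer or medium: HEPES pH 7.5 salt buffer with EDTA / Compound dosing: single point, 8 µM final nominal compound concentration / Benchmarks: DMSO low control, neomycin B high control / Timing: 5 min preincubation and 15 min binding, 25 °C / Technique: FRET fluorescence readout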
CYP2C19 inh – blockers of cytochrome P450 2C19 activity – biochemical, luminescence, ADME assay, primary screen. inhibition, % at 5 µM. AID 778, 2007. CYP2C19 Supersomes, luciferin-H EGE luminescence, 30 min. 96,000 compounds, 21% hits. P33261;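 active = CYP2C19 inhibition above a set limit at 5 µM in the primary screen, cut at about 50% in these data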
Target sequence (P33261 whole entry, looked up): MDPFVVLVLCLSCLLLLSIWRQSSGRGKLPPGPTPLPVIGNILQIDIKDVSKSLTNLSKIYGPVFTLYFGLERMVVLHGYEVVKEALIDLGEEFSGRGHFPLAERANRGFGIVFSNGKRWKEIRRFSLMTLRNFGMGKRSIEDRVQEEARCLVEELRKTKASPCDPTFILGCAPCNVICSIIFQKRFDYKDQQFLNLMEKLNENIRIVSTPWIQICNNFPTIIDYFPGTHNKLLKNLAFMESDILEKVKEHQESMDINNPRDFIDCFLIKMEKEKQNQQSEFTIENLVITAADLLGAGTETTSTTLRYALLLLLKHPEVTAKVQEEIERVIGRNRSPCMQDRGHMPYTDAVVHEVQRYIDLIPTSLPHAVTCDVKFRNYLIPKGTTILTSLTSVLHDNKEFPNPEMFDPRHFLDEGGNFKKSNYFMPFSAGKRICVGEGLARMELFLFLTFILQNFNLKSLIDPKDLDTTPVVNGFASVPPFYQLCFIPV
CYP2C19 act – human CYP2C19 activators, primary screen, biochemical, luminescence; Cytochrome P450 2C19 (Homo sapiens), P33261; recombinant CYP2C19, luciferin-H EGE luminescence; active compounds read high; 0 = fully inhibited enzyme, 1 = untreated enzyme; activation factor at 5 µM; 96,000 tested, under 10 active; AID 1025, 2008;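 active = activation factor of at least 2 at 5 µM in the primary screen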
Hits are given with their value; - = inactive; . = no result shown.

SMILES | CYP2C9 inh | Cav3 T inh | CYP2C9 act | Rev-RRE block | CYP2C19 inh | CYP2C19 act
CC(C)N(CCO)C(=O)C(c1ccccc1)c1ccccc1 | 59 | - | - | - | 90 | -
CSc1nc2n(n1)C(c1ccccn1)C1=C(CC(C)(C)CC1=O)N2 (configuration not stated) | - | - | - | - | - | -
COc1ccc(S(=O)(=O)N2CCN(C)CC2)c2ccccc12 | - | - | - | . | - | -
CCOC(=O)c1c(NC(=O)CSc2nnc(-c3cccc(C)c3)n2CC)sc(C(C)=O)c1C | 94 | - | - | - | - | -
CC(C)(C)c1ccc(NC(=O)COC(=O)C2=COCCO2)cc1 | - | - | - | - | - | -
c1ccc(CC2CCN(C(c3cccs3)c3nnnn3C3CCCC3)CC2)cc1 (configuration not stated) | 88 | -3.4 | - | - | 68 | -
CCOC(=O)NCCc1c(C)nc2c(c(C)nn2C(C)(C)C)c1C | - | - | - | - | - | -
Cc1cccc(Cn2c(N3CCCCC3C)nc3c2c(=O)[nH]c(=O)n3C)c1 (configuration not stated) | . | -3.8 | . | - | . | .
CO/N=C/C(=N\Nc1ccc(OC)cc1)C(=O)c1ccc(OC)cc1 | 68 | - | - | - | - | -
O=C(CSc1nc2ccccc2s1)NNC(=O)Nc1ccc(Cl)c(Cl)c1 | - | - | - | - | - | -
OCc1nn2c(c1Br)NC(c1ccccc1)CC2C(F)(F)F (configuration not stated) | 74.2 | - | - | - | 71.4 | -
CCCCOC(=O)c1ccc(NC(=O)CSC2=Nc3ccccc3C3CC=NN23)cc1 (configuration not stated) | 85.8 | . | - | - | - | -
CC(C)C(=O)N1CCC(CN=Cc2c(O)n(C3CCCCC3)c(=O)n(C3CCCCC3)c2=O)CC1 | - | -11 | - | - | - | -
CCOC(=O)CN(C(=O)CSc1nnc(-c2cccc(OC)c2)o1)c1ccc(F)cc1 | 92 | - | - | - | 85 | -
CC(=O)N1CCN=C1SCc1ccccc1Cl | - | - | 2.6 | - | - | -
COc1cccc(CNC(=O)CCS(=O)(=O)c2cccc3nonc23)c1 | - | . | - | . | - | -
CS/C(=C\[N+](=O)[O-])Nc1ccc(Cl)cc1 | - | - | - | - | - | -
O=c1[nH]c(NCc2ccco2)nnc1Cc1ccccc1Cl | - | - | 2.5 | - | - | -
CSc1nc(NCc2ccco2)c2ccccc2n1 | 64 | - | - | - | 64 | -
Cc1cc(C)c2c(n1)sc1c(N3CCOCC3)ncnc12 | . | . | . | - | . | .
COC(=O)c1cc2ccsc2n1CC(=O)Nc1cc(Cl)ccc1OC | - | - | - | - | 51 | -
Cc1cnc(-c2nnc(N(C)C(=O)c3ccccn3)s2)cn1 | - | . | - | . | - | -
CC(C)NS(=O)(=O)c1ccc(OCC(=O)N(C)Cc2ccccc2)cc1 | - | - | - | - | 51 | -
O=S(=O)(NCCc1csc(-c2ccc(C(F)(F)F)cc2)n1)c1ccc2c(c1)OCCO2 | - | - | - | - | - | -
Cc1ccc(OCc2nn3c(-c4ccco4)nnc3s2)cc1 | - | - | - | - | - | -
SMILES | CYP2C9 inh | Cav3 T inh | CYP2C9 act | Rev-RRE block | CYP2C19 inh | CYP2C19 act
CCCn1cc(NC(=O)c2cc3n(n2)C(C(F)(F)F)CC(c2ccccc2)N3)cn1 (configuration not stated) | - | - | - | - | - | -
C=CCn1c(SCC(=O)c2ccccc2)nnc1-c1ccc2c(c1)OCO2 | - | . | - | - | 77 | -
O=C(N1CCOCC1)N1CCC(n2nnc3cc(F)ccc32)CC1 | - | - | - | 39.6 | - | -
CCOC(=O)CCNCC1COc2ccccc2O1 (configuration not stated) | - | - | - | - | 75 | -
CCn1nc(CC(=O)Nc2nnc(CC(=O)N3CCCCC3)s2)c2ccccc2c1=O | - | - | - | - | - | -
Cc1ccccc1Cn1cccc1/C=C1/C(=N)N2C=CSC2=NC1=O | 85.2 | - | - | - | - | -
COc1ccc(N2CCN(C(=O)CCCn3c(=O)[nH]c4cc(Cl)ccc4c3=O)CC2)cc1 | 53 | - | - | - | - | -
CCc1nnc(NC(=O)c2ccc(S(=O)(=O)N(CC)Cc3ccccc3)cc2)o1 | 95 | -4.4 | - | - | - | -
CC(C)NC(=O)CN(CCc1ccccc1)S(C)(=O)=O | - | - | - | - | 82 | -
N#CCCn1c(SCC(=O)NCC2CCCO2)nc2ccccc21 (configuration not stated) | - | - | - | - | - | -
O=S(=O)(/N=C/c1c(O)ccc2ccccc12)c1cccs1 | - | - | - | - | - | -
COC(=O)c1ccc(C(=O)OC)c(NC(=O)c2cnc3n(c2=O)CCS3)c1 | . | - | . | - | . | .
COc1ccc(Br)cc1C1N2CC3(C)CN1CC(C)(C2)C3=O (configuration not stated) | - | - | - | - | 77 | -
Cc1cccc(NC(=S)N2N=CCC2c2ccccc2)c1 (configuration not stated) | - | - | - | - | - | -
CCCCn1nnc(NC(=O)c2ccc(-c3cccc(Cl)c3)o2)n1 | - | -4.9 | - | - | - | -
COc1ccc(-c2cn3c(C)c(C(=O)Nc4cccc(NC(C)=O)c4)sc3n2)cc1 | - | - | - | - | 59 | -
Cc1ccc(C)c(NC(=O)CSc2nnc(CCCCCNC(=O)OC(C)(C)C)o2)c1 | - | - | - | - | - | -
COc1ccc(CCNS(=O)(=O)c2ccc3c(c2)OCCO3)cc1OC | - | - | - | - | 84 | -
CCOc1ccc(NS(=O)(=O)c2ccc(NC(C)=O)c(OC)c2)cc1 | - | - | - | - | 52 | -
O=C(c1ccco1)N1CCN(c2ncnc3scc(-c4ccccc4)c23)CC1 | - | - | - | - | - | -
O=C1N=C(N2CCOCC2)S/C1=C1\C(=O)N(Cc2ccccc2)c2ccc(Br)cc21 | 62 | . | - | . | - | -
Cc1cc(C)nc(-n2c(Nc3ccccc3)cc(=O)c3c(C)n(-c4ccccc4)c(=O)nc32)n1 | . | . | . | - | . | .
O=C(NCCc1ccccc1)C1CCCN(S(=O)(=O)c2cccc3nonc23)C1 (configuration not stated) | - | - | - | - | - | -
CC(=O)Nc1cc(-c2ccc(Cl)cc2)nn1-c1ccccc1 | . | - | . | - | . | .
CCCCOC(=O)C1C2C=C[C@]3(CN(CCCOC)C(=O)[C@H]13)O2 (some centres not stated) | - | - | - | - | - | -
